Measurements reported in article PMC10556424 (RSC Advances, 2023).

How the values were obtained:
[1] = test system: HBV DNA in HBV-expressed HepG2.2.15 cells; assay: In vitro anti-HBV activity in HepG2.2.15 cell line; type: cell-based; conditions: Hepatitis B virus, HepG2.2.15, 144 h, read-out: % HBV DNA remaining
Procedure, shortened: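 HepG2.2.15 cells were seeded at 5 × 10^5 per well in high-glucose DMEM with 10% heat-inactivated FBS, 300 mg L−1 G418, 1% non-essential amino acids and antibiotic–antimycotic, then held overnight at 37 °C, 5% CO2. Compound or 0.5% DMSO was given for 3 days, then renewed for 3 more days. Intracellular HBV DNA was measured by qPCR as % remaining versus vehicle; EC50 came from a 4-parameter nonlinear fit.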

[2] = In vitro microsomal stability; type: in vitro ADME; conditions: human liver microsomes, 1 μM, Table 3
Procedure, shortened: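 Compound (1 μM) with pooled human liver microsomes (0.4 mg mL−1) in 100 mM potassium phosphate, pH 7.4, with 3.3 mM MgCl2 and 1.3 mM β-NADPH. Organic solvent was ≤1%, at 37 °C. Time-point samples were quenched with ice-cold acetonitrile containing internal standard, centrifuged, and the supernatants analysed by LC-MS/MS. Results are intrinsic clearance.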

[3] = molecular target: T1, CYP2A6 (Homo sapiens, UniProt P11509); assay: CYP450 inhibition in human liver microsomes; type: in vitro ADME; conditions: pooled human liver microsomes, pH 7.4, probe coumarin (1.5 μM)
T1 sequence (P11509 1-494): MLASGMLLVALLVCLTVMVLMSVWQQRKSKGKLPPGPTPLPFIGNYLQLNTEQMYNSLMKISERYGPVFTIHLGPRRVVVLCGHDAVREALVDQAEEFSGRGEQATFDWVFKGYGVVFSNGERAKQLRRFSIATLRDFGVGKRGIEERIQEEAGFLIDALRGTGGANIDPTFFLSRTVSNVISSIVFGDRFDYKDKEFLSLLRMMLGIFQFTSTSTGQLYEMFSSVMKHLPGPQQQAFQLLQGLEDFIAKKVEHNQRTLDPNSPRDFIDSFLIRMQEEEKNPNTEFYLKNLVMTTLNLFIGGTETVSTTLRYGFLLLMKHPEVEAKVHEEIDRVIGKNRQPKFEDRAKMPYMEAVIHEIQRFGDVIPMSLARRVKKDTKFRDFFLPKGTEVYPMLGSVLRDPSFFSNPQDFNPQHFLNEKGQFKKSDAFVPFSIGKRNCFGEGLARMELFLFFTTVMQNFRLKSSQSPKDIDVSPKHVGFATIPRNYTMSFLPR
Procedure, shortened: (§1)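 Test compound at 10 μM with pooled human liver microsomes (0.2 mg mL−1) and a cocktail of 10 CYP probe substrates. Buffer was 100 mM potassium phosphate, pH 7.4, with 3.3 mM MgCl2, at 37 °C. β-NADPH (1.3 mM) started the reaction. After 10 min, ice-cold 3% formic acid in 5% acetonitrile stopped it. Centrifuged samples went to LC-MS/MS; each metabolite's formation is given as % inhibition versus control.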

[4] = molecular target: T2, CYP2C8 (Homo sapiens, UniProt P10632); assay: CYP450 inhibition in human liver microsomes; type: in vitro ADME; conditions: pooled human liver microsomes, pH 7.4, probe amodiaquine (1 μM)
T2 sequence (P10632 1-490): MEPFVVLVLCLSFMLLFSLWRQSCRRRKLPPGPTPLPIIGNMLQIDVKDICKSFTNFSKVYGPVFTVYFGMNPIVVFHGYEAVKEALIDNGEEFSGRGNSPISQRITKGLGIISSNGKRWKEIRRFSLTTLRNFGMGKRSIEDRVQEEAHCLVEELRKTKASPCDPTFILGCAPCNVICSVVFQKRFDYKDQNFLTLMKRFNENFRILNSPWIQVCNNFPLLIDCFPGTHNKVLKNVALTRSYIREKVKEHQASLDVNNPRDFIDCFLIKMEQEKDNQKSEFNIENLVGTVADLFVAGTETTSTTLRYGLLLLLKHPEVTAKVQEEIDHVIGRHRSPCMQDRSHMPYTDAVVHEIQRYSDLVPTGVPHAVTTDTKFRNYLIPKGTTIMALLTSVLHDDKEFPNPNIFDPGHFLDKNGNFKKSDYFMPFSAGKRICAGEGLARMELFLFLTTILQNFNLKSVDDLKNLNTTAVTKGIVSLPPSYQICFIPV
Procedure, shortened: as §1

[5] = molecular target: CYP2D6 (Homo sapiens, UniProt P10635); assay: CYP450 inhibition in human liver microsomes; type: in vitro ADME; conditions: pooled human liver microsomes, pH 7.4, probe dextromethorphan (2.5 μM)
Procedure, shortened: as §1

CYP2D6, sequence (P10635 whole entry): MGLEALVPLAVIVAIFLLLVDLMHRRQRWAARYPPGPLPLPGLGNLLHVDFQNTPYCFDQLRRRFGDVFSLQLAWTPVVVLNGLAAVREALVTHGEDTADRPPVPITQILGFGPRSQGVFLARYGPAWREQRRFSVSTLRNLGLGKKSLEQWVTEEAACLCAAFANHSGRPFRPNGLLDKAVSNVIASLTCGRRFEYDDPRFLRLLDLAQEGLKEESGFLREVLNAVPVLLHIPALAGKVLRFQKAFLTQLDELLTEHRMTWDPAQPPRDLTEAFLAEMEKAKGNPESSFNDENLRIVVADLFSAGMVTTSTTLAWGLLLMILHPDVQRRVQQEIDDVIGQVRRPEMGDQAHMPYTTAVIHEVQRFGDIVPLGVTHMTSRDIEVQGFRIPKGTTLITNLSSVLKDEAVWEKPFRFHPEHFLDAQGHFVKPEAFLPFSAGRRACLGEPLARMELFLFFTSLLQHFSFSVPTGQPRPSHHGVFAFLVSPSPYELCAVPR

- CLint [2]: 1.1 μL per min per mg protein
- inhibition at 10 min, 10 µM [3]: 57%
- inhibition at 10 min, 10 µM [4]: 55%
- inhibition at 10 min, 10 µM [5]: 82%
Compound: O=C(Nc1cc(F)c(F)c(F)c1)[C@H]1CCN(C(=O)c2cc3cnccc3[nH]2)C1 [CU04, (S)-1-(1H-Pyrrolo[3,2-c]pyridine-2-carbonyl)-N-(3,4,5-trifluorophenyl)pyrrolidine-3-carboxamide]
- activity at 1 µM [1]: 67%
